Active and inactive are the calls of the source.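 Rule for the calls, unless noted: active = GFP response above 150% of the DMSO level; inconclusive = fewer than 70 events counted for a yeast strain; inactive = the rest.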
Key:
[1] = hit retest on RPL19A-GFP reporter strain – cell-based, S. cerevisiae, flow cytometry, cherry picks, mother/daughter gates, confirmation (AID 2270;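 active = GFP response below 50% of the DMSO control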); conditions: 3 h, at 10 µM, stronger effect = lower value, 100 = same GFP as DMSO wells
[2] = yeast TOR pathway reporter LAP4-GFP change – cell-based, cherry picks, flow cytometry, mother/daughter gates, confirmation (AID 2271;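 active = GFP response above 150% of the DMSO control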;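 note: ratio of sample to DMSO plate mean so 100% equals DMSO level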); conditions: S. cerevisiae LAP4-GFP strain, 3 h, at 10 µM, stronger effect = higher value, 100 means same as DMSO control
Outline: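 Material: Alexa Fluor 633-labelled Saccharomyces cerevisiae GFP-fusion strain, single-plex | Amount: Yeast cells seeded at OD600 of 0.2 | Buffer or medium: SC growth medium | Schedule: 3 h exposure, 30 °C | Measured by: HT flow cytometry, GFP fluorescence channel | Evaluation: % GFP response vs DMSO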

[3] = TOR pathway reporter MEP2-GFP, retest of hits – S. cerevisiae, flow cytometry GFP, cherry picks, confirmation (AID 2272;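 active = GFP response above 150% of the DMSO control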;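 note: ratio of well signal to plate DMSO mean so 100% equals DMSO level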); conditions: S. cerevisiae MEP2-GFP strain, 3 h, at 10 µM, stronger effect = higher value
[4] = yeast AGP1-GFP fluorescence change, single-dose – cell-based, flow cytometry, S. cerevisiae, cherry picks, confirmation (AID 2273);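 note: median GFP channel fluorescence over the whole cell population gate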; conditions: S. cerevisiae AGP1-GFP strain, 3 h, at 10 µM
[5] = TOR pathway CIT2 reporter hit retest – S. cerevisiae, GFP fusion, cherry picks, mother/daughter gates, confirmation (AID 2274); conditions: S. cerevisiae CIT2-GFP strain, flow cytometry, 3 h, at 10 µM, stronger effect = higher value
[6] = measured here: daughter cell gate
[7] = measured here: mother cell gate
[8] = measured here: daughter cell gate response
[9] = measured here: mother cell gate response

| SMILES | GFP response vs DMSO [1] | GFP response vs DMSO [1, 6] [%] | GFP response vs DMSO [1, 7] [%] | GFP response relative to DMSO [2] | GFP response relative to DMSO [2, 8] [%] | GFP response relative to DMSO [2, 9] [%] | GFP response vs DMSO [3] | GFP response, % of DMSO [4] | GFP response, % of DMSO [5] | GFP response, % of DMSO [5, 6] [%] | GFP response, % of DMSO [5, 7] [%] |
| --- | --- | --- | --- | --- | --- | --- | --- | --- | --- | --- | --- |
| COC(=O)c1ccccc1NC(=O)c1nc(S(=O)(=O)Cc2ccccc2)ncc1Cl | 102% (inactive) | 101 | 102 | 89% (inactive) | 92.5 | 92.1 | 100% (inactive) | 97.8% (inactive) | 104% (inactive) | 101 | 103 |
| CCn1c(=O)c(C(C)=O)c(O)c2ccccc21 | 104% (inactive) | 101 | 104 | 89.3% (inactive) | 87.7 | 91 | 96.8% (inactive) | 102% (inactive) | 97.3% (inactive) | 99.2 | 91.9 |
| COc1ccc(-c2nn(-c3ccccc3)cc2C(=O)N/N=C/c2ccc([N+](=O)[O-])o2)cc1 | 103% (inactive) | 103 | 103 | 84.2% (inactive) | 92.5 | 92.1 | 100% (inactive) | 96.7% (inactive) | 113% (inactive) | 110 | 115 |
| CCN1/C(=C/c2ccc3cc(C)ccc3[n+]2CC)Sc2ccc3sccc3c21 | 96.7% (inactive) | 74.3 | 92.3 | 316% (active) | 155 | 287 | 244% (active) | 118% (inactive) | 132% (inactive) | 110 | 133 |
| CCn1c(=O)c(C(=O)Nc2nc3ccccc3[nH]2)c(O)c2ccccc21 | 82.3% (inactive) | 87.3 | 67 | 169% (active) | 109 | 185 | 159% (inactive) | 96.2% (inactive) | 128% (inactive) | 99.1 | 109 |
| O=C1Nc2ccc(Br)cc2/C1=C/C1CC=CCC1 (centres undefined) | 106% (inactive) | 100 | 105 | 131% (inactive) | 122 | 135 | 133% (inactive) | 111% (inactive) | 108% (inactive) | 108 | 104 |
| COc1ccc(NC(=O)C2C3C=CC(C3)C2C(=O)NCc2ccco2)c(OC)c1 (centres undefined) | 97.6% (inactive) | 94.4 | 93.3 | 100% (inactive) | 96 | 94.4 | 101% (inactive) | 103% (inactive) | 98.6% (inactive) | 95.8 | 96 |
| O=C(O)CCc1ccc(-c2ccc(Cl)cc2)o1 | 99% (inactive) | 91.7 | 97.2 | 138% (inactive) | 128 | 140 | 99% (inactive) | 85.4% (inactive) | 94.4% (inactive) | 88.4 | 94.4 |
| COc1ccc(N2CCN(C(=O)c3ccc(C)cc3Cl)CC2)cc1 | 101% (inactive) | 98.1 | 102 | 97.4% (inactive) | 98.7 | 99.3 | 104% (inactive) | 95.9% (inactive) | 92.6% (inactive) | 93.2 | 92.3 |
| CN1CCN(CCCCOc2ccccc2C=O)CC1 | 99.5% (inactive) | 97.8 | 101 | 97.4% (inactive) | 97.2 | 99.3 | 104% (inactive) | 102% (inactive) | 97.8% (inactive) | 94.8 | 98.7 |
| O=[N+]([O-])c1cccc(/C=N/Nc2ncc(Br)cn2)c1 | 90.9% (inactive) | 88.5 | 90.6 | 129% (inactive) | 121 | 132 | 128% (inactive) | 137% (inactive) | 86.1% (inactive) | 86.9 | 83.7 |
| COc1ccccc1-c1nnc(NC(=O)c2ccc3c(c2)OCO3)s1 | 106% (inactive) | 104 | 108 | 85.4% (inactive) | 84.8 | 89 | 97.8% (inactive) | 98.5% (inactive) | 100% (inactive) | 101 | 99.8 |
| CCCCOC(=O)C1CCC[C@@H](C)N1 (some centres undefined) | 101% (inactive) | 102 | 100 | 98.9% (inactive) | 101 | 99.5 | 103% (inactive) | 102% (inactive) | 100% (inactive) | 101 | 100 |
| Cc1ccc(/C(C#N)=C\c2ccc(N3CCOCC3)o2)cc1 | 97.8% (inactive) | 97.1 | 98 | 102% (inactive) | 104 | 103 | 109% (inactive) | 99.4% (inactive) | 98.8% (inactive) | 99.2 | 99.3 |
| COC(=O)c1ccc(/C=N\NC(=O)c2ccc(C)cc2Cl)cc1 | 98.6% (inactive) | 98.9 | 96.7 | 95.4% (inactive) | 94.4 | 95.1 | 102% (inactive) | 96.4% (inactive) | 103% (inactive) | 105 | 99.7 |
| COc1ccc(C(=O)NC(=S)Nc2ccc(CN3CCOCC3)cc2)cc1 | 101% (inactive) | 98.8 | 99.9 | 99.5% (inactive) | 99.1 | 99.4 | 99% (inactive) | 101% (inactive) | 98.8% (inactive) | 99.2 | 98.1 |
| CCC(C)(C)n1nnnc1C(c1ccc(O)c(OC)c1)N1CCc2ccccc2C1 (centres undefined) | 100% (inactive) | 99.6 | 97.6 | 117% (inactive) | 99.3 | 117 | 99.5% (inactive) | 117% (inactive) | 108% (inactive) | 108 | 105 |

| SMILES | GFP response vs DMSO [1] | GFP response vs DMSO [1, 6] [%] | GFP response vs DMSO [1, 7] [%] | GFP response relative to DMSO [2] | GFP response relative to DMSO [2, 8] [%] | GFP response relative to DMSO [2, 9] [%] | GFP response vs DMSO [3] | GFP response, % of DMSO [4] | GFP response, % of DMSO [5] | GFP response, % of DMSO [5, 6] [%] | GFP response, % of DMSO [5, 7] [%] |
| --- | --- | --- | --- | --- | --- | --- | --- | --- | --- | --- | --- |
| COc1ccc(C(=O)/C=C2/C(=O)Nc3ccccc32)cc1OC | 98.2% (inactive) | 98.8 | 99.3 | 97.7% (inactive) | 96.5 | 97.5 | 99.5% (inactive) | 97.5% (inactive) | 95% (inactive) | 94.6 | 93.3 |
| COc1cc(/C=C/C(=O)c2c(O)cc(C)oc2=O)cc(OC)c1O | 98.2% (inactive) | 99.6 | 96.8 | 106% (inactive) | 104 | 106 | 105% (inactive) | 101% (inactive) | 97.3% (inactive) | 99.2 | 94.4 |
| CCCC(=O)c1ccc(N2CCN(C(=O)c3ccc(Br)cc3)CC2)c(F)c1 | 101% (inactive) | 95.9 | 94 | 102% (inactive) | 99.2 | 99.3 | 102% (inactive) | 100% (inactive) | 105% (inactive) | 105 | 99.7 |
| O=C(NNC(=O)C1CCCCC1)C(=O)NC1CCCCC1 | 99.1% (inactive) | 99.8 | 99.3 | 98.8% (inactive) | 97.9 | 97.5 | 112% (inactive) | 104% (inactive) | 104% (inactive) | 102 | 104 |
| Cc1ccc(S(=O)(=O)N2CC3CCC2C3)cc1 (centres undefined) | 101% (inactive) | 100 | 104 | 97.4% (inactive) | 97.2 | 99.3 | 97.8% (inactive) | 97.4% (inactive) | 112% (inactive) | 110 | 114 |
| COc1cccc(C(=O)/C=C/c2ccc(SC)cc2)c1 | 98.6% (inactive) | 98.1 | 98.5 | 103% (inactive) | 104 | 103 | 100% (inactive) | 101% (inactive) | 99.7% (inactive) | 99.1 | 99.7 |
| O=C(Nc1ccccc1O)c1ccc(Cl)cc1 | 96.8% (inactive) | 95.6 | 96.6 | 98.7% (inactive) | 100 | 100 | 102% (inactive) | 97.8% (inactive) | 100% (inactive) | 99.7 | 98.7 |
| Cc1nn(Cc2c(Cl)cccc2Cl)c(C)c1NC(=O)c1sc2ccccc2c1Cl | 94.8% (inactive) | 95.7 | 95.8 | 95.3% (inactive) | 93.6 | 98.5 | 99.5% (inactive) | 108% (inactive) | 104% (inactive) | 100 | 106 |
| COc1ccc(/C=N\NC(=O)c2cc(OCC(F)(F)F)ccc2OCC(F)(F)F)cc1 | 93.7% (inactive) | 97.9 | 94 | 96.7% (inactive) | 97.6 | 98.3 | 102% (inactive) | 94.8% (inactive) | 98.3% (inactive) | 99.1 | 95 |
| O=C(CSCc1cccc(Br)c1)N=Nc1c(O)[nH]c2ccccc12 | 76.9% (inactive) | 67.8 | 73 | 126% (inactive) | 102 | 126 | 124% (inactive) | 137% (inactive) | 130% (inactive) | 110 | 129 |
| COc1cc(NC(=O)c2cccc([N+](=O)[O-])c2)ccc1NC(=O)c1cc2ccccc2o1 | 98% (inactive) | 99.9 | 97.8 | 94.9% (inactive) | 98.2 | 95.1 | 101% (inactive) | 100% (inactive) | 107% (inactive) | 105 | 108 |
| CCCc1[nH]nc2c1C(c1ccc(OC(=O)c3ccco3)cc1)C(C#N)=C(N)O2 (centres undefined) | 99.9% (inactive) | 101 | 101 | 91.9% (inactive) | 92.2 | 91.6 | 124% (inactive) | 102% (inactive) | 105% (inactive) | 108 | 105 |
| COc1ccccc1OC(C)C(=O)Nc1ccccc1C(=O)NCC1CCCO1 (centres undefined) | 97% (inactive) | 95.2 | 97.2 | 97.7% (inactive) | 97.9 | 97.5 | 99.5% (inactive) | 103% (inactive) | 97.8% (inactive) | 98.3 | 96.8 |
| COc1cccc(OCC(=O)N2CCCc3ccccc32)c1 | 97.8% (inactive) | 97 | 97.1 | 101% (inactive) | 105 | 102 | 99.3% (inactive) | 100% (inactive) | 95.8% (inactive) | 97.6 | 94.9 |
| COc1cccc2c1Oc1ncccc1N(C(=O)CCC(=O)NCc1ccccc1F)C2 | 100% (inactive) | 101 | 101 | 142% (inactive) | 147 | 139 | 135% (inactive) | 105% (inactive) | 148% (inactive) | 150 | 147 |
| Cc1ccc(Nc2c(-c3ccccn3)nc3ccc(C)cn23)cc1 | 97.4% (inactive) | 106 | 98.6 | 148% (inactive) | 137 | 153 | 108% (inactive) | 82.9% (inactive) | 105% (inactive) | 121 | 93.3 |
| Cc1nc2ccc(Br)cn2c1C(=O)N/N=C\c1ccccc1Cl | 95.4% (inactive) | 95.6 | 96.6 | 94.1% (inactive) | 94.4 | 96.1 | 96.2% (inactive) | 98% (inactive) | 99.7% (inactive) | 99.1 | 99.7 |

— PubChem BioAssay
